According to ChEMBL document CHEMBL1152166, “Activation and inhibition of leukotriene A4 hydrolase aminopeptidase activity by diphenyl ether and derivatives” (Bioorg Med Chem Lett, 2008):
Calls of active or inactive are those of the source. The rule behind the calls is not given here.

Legend:
[1] = target: T1, Leukotriene A-4 hydrolase (Homo sapiens, UniProt P09960); assay: Inhibition of aminopeptidase activity of human recombinant leukotriene A4 hydrolase expressed in Escherichia coli assessed as p-nitroanilide release by spectrophotometry
T1 sequence (P09960 whole entry): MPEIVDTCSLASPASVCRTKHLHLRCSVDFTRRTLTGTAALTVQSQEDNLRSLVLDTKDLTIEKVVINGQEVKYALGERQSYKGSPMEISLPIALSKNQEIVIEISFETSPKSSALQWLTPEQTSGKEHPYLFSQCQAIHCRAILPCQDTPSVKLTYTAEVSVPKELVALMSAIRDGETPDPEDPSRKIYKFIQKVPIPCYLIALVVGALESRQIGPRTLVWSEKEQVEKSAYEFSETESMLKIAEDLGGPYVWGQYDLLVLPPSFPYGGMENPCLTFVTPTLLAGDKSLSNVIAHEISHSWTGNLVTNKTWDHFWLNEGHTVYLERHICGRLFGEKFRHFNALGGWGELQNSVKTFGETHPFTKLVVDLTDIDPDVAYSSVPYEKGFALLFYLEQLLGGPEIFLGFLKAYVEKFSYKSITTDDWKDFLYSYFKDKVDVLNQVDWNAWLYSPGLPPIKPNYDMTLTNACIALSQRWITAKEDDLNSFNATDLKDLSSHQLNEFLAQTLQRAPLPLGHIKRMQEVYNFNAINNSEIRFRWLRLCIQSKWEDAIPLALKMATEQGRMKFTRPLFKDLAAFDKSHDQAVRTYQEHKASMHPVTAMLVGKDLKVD
Method in brief: (§1)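 Recombinant human LTA4H, expressed from a pET 21a construct in E. coli and purified by ammonium sulfate precipitation, anion-exchange and gel filtration. Aminopeptidase activity was read spectrophotometrically as p-nitroanilide released from Ala-pNA. Values are the average of three experiments with standard deviation. Substrate dependence was examined by Lineweaver–Burk analysis to give apparent Km, Vmax, KA, α and β.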

[2] = target: T1, Leukotriene A-4 hydrolase; assay: Inhibition of epoxide hydrolase activity of human recombinant leukotriene A4 hydrolase expressed in Escherichia coli assessed as LTB4 production by RP-HPLC
[3] = target: T1, Leukotriene A-4 hydrolase; assay: Activation of aminopeptidase activity of human recombinant leukotriene A4 hydrolase expressed in Escherichia coli assessed as p-nitroanilide release by spectrophotometry; method in brief: as §1
[4] = target: T2, Leukotriene A-4 hydrolase (Homo sapiens) (UniProt P09960); assay: Activation of aminopeptidase activity of human recombinant leukotriene A4 hydrolase expressed in Escherichia coli assessed as p-nitroanilide release at 100 uM by spectrophotometry; method in brief: as §1
T2 sequence (whole entry): T1 sequence (P09960 whole entry)

[5] = target: T2, Leukotriene A-4 hydrolase (Homo sapiens); assay: Inhibition of epoxide hydrolase activity of human recombinant leukotriene A4 hydrolase expressed in Escherichia coli assessed as LTB4 production at 100 uM by RP-HPLC
[6] = target: T2, Leukotriene A-4 hydrolase (Homo sapiens); assay: Inhibition of aminopeptidase activity of human recombinant leukotriene A4 hydrolase expressed in Escherichia coli by spectrophotometry in presence of <0.65 mM […]; method in brief: as §1
[7] = target: T2, Leukotriene A-4 hydrolase (Homo sapiens); assay: Activation of aminopeptidase activity of human recombinant leukotriene A4 hydrolase expressed in Escherichia coli by spectrophotometry in presence of >0.65 mM […]; method in brief: as §1

| IC50 [1] [µM] | IC50 [2] [µM] | AC50 [3] [µM] | Activity [4] | Activity [5] | Activity [6] | Activity [7] | Compound |
| --- | --- | --- | --- | --- | --- | --- | --- |
| 0.228 | 0.035 | – | – | – | – | – | NCCOc1ccc(Oc2ccccc2)cc1 |
| – | – | 6.01 | Active | inactive | – | – | c1ccc(Oc2ccccc2)cc1 [DIPHENYLETHER] |
| – | – | 11.1 | Active | inactive | – | – | Oc1ccc(Oc2ccccc2)cc1 |
| 5.72 | – | – | – | inactive | – | – | CCCCOc1ccc(Oc2ccccc2)cc1 |
| 4.13 | – | – | – | inactive | – | – | CCCCCOc1ccc(Oc2ccccc2)cc1 |
| – | – | – | – | inactive | Active | Active | CCCOc1ccc(Oc2ccccc2)cc1 |
| 5.69 | – | – | – | inactive | – | – | CCCOc1ccc(Oc2ccc(O)cc2)cc1 |
| – | – | 2.82 | Active | inactive | – | – | CCOc1ccc(Oc2ccccc2)cc1 |
| – | – | 14.8 | Active | inactive | – | – | CCOc1ccc(Oc2ccc(O)cc2)cc1 |
| – | – | 3.39 | Active | inactive | – | – | COc1ccc(Oc2ccccc2)cc1 |
| 2.48 | – | – | – | inactive | – | – | CCCCCOc1ccc(Oc2ccc(O)cc2)cc1 |
| – | – | 17 | Active | inactive | – | – | COc1ccc(Oc2ccc(O)cc2)cc1 |
| 5.56 | – | – | – | inactive | – | – | CCCCOc1ccc(Oc2ccc(O)cc2)cc1 |
